Two compounds from ChEMBL document CHEMBL1125843, “Electron-deficient isoalloxazines: model systems for disulfide prodrug formation” (J Med Chem, 1991) can be followed below.

Type in all cases: ADME
The nature of data set [1]: […] rate constant (10e7kAH) required for the formation of m-nitrothiophenol disulfide. The method, boiled down:
(§1)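 Isoalloxazine-catalyzed oxidation of m-nitrothiophenol to its disulfide was quantified by HPLC in phosphate buffer (0.08-0.4 M, pH 7-9) with ionic strength held at 0.4 M (KCl). Isoalloxazine stocks in dry methanol/dichloromethane were diluted into aqueous-methanolic reactions. At fixed pH, k_obs/[mNTP] was plotted against buffer base fraction. The slopes were then plotted against [AH]/[A−] to give k_AH (slope) and k_A− (intercept). Values are the mean of two determinations.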

A short description of data set [2]: General acid and general base rate constant (10e4kA-) required for the formation of m-nitrothiophenol disulfide. In outline: as §1
The nature of data set [3]: Spontaneous rate constant (10e6 ko) required for the formation of m-nitrothiophenol disulfide. The method, boiled down: as §1

In data set [1], `O=c1nc2n(-c3ccccc3)c3ccccc3nc-2c(=O)n1CCCCCCCCS` showed a kAH of 6.8 M⁻¹ s⁻¹. Also, the kA- in data set [2] worked out at 0.1 M⁻¹ s⁻¹. Besides, the “k'o” value in data set [3] worked out at 3 M⁻¹ s⁻¹.
Compound `Cn1c2nc(=O)n(CCCCCCCCS)c(=O)c-2nc2ccc(C#N)cc21` came in with a kAH in data set [1] of 131.7 M⁻¹ s⁻¹. The same compound displayed a kA- in data set [2] of 2.3 M⁻¹ s⁻¹. Besides, the “k'o” value in data set [3] was found to be 4.6 M⁻¹ s⁻¹.
